In the test the target is Methionine--tRNA ligase, mitochondrial (Homo sapiens) (UniProt Q96GW9). Kind of test: human mtMetRS tRNA charging inhibition – biochemical, radioactivity, round 1, selectivity assay for T. brucei MetRS inhibitor project, late-stage follow-up (AID 743061).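 Further: 0% = DMSO with full reaction and 100% = DMSO wells lacking tRNA.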 Conditions: recombinant human mtMetRS, [3H]Met tRNA charging, at 10 µM, stronger effect = higher value. In a few lines:
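System: recombinant human mitochondrial methionyl-tRNA synthetase (MetRS); Buffer or medium: pH 8.0 reaction buffer containing 2.5 mM ATP; Controls: high DMSO, low without tRNA; Reagent: [3H]Met 240 nM plus bulk E. coli tRNA; Schedule: 15 min preincubation, 1 h reaction, room temperature; Measured by: scintillation counts of TCA-precipitated charged tRNA on filters.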
`O=C(NCc1nc2ccccc2[nH]1)C1=C[C@H](C2CC2)C[C@H](OCc2ccc(CO)cc2)O1`: the inhibition is 12.6%.

Turning to `O=C(CSc1nnc2c(n1)[nH]c1ccc(Br)cc12)NCc1ccccc1`, the inhibition is 21.6%.

`CN1CC(=O)N2C(c3cccc([N+](=O)[O-])c3)c3[nH]c4ccccc4c3C[C@H]2C1=O` (stereo partly specified): the inhibition came out at 14%.

Turning to `Cc1cc2cc(C(=O)N3CCCC(c4nc5ccccc5[nH]4)C3)ccc2o1` (stereo unspecified), the inhibition is -1.3%.

As to `CCN(CC)C(=O)C(=O)c1cn(CC(=O)N2CCCc3ccccc32)c2ccccc12`, the inhibition was -1.92%.

Consider `CCOC(=O)N1CCC(Nc2c(Nc3ccc(F)cc3)c(=O)c2=O)CC1`, for which the inhibition was -4.56%.

For the compound `O=C(NCCc1nc2ccccc2[nH]1)c1ccc(Cl)cc1Cl`, the inhibition came to 48.7%.

For the compound `COc1ccccc1-n1c(SCC(=O)Nc2ccc(Cl)cc2)nc(O)c(Cc2ccccc2)c1=O`, the inhibition was -19.7%.

Turning to `Cc1ccc2[nH]c3nc(SCC(=O)Nc4ccc(C(F)(F)F)cc4)nnc3c2c1`, the inhibition amounted to 4.54%.

Regarding `O=C(CC(=O)Nc1cccc(Cl)c1)NN=Cc1ccccc1`, the inhibition is 9.82%.

Turning to `Cc1cccc2[nH]c(C3CCCN(C(=O)c4cccc5cccnc45)C3)nc12` (stereo unspecified), the inhibition turned out to be 2.39%.

For `O=C(Cn1cc(C(=O)C(=O)N2CCOCC2)c2ccccc21)NCc1ccccc1`, the inhibition was 10.3%.

Take `O=C(NCCc1nc2ccccc2[nH]1)c1c(F)cccc1F`: the inhibition came to 0.73%.

On to `O=C(C(=O)N1CCOCC1)c1cn(CC(=O)N2CCCc3ccccc32)c2ccccc12`, for which the inhibition came to 3.68%.

As for `CCN(C(=O)Cn1cc(C(=O)C(=O)N2CCOCC2)c2ccccc21)c1ccccc1`, the inhibition was -14.2%.

For `CCO[C@@H]1OC(C(=O)NCc2nc3ccccc3[nH]2)=C[C@H](c2ccc(Br)cc2)[C@H]1CCCO`, the inhibition was -6.53%.

As usually defined, the inhibition is the relative decrease from the control value, in per cent.

Values taken from PubChem BioAssay AID743061 (The Scripps Research Institute Molecular Screening Center, 2013).
